# Residues, ends and D or L forms follow the SMILES beside them.
# Tests used:
# rPRCP1 [1] = biological target: T1, rPRCP1 (Homo sapiens, UniProt P42785); assay: Peptide inhibition of rPRCP1 hydrolysis of APpNA; type: biochemical
# T1 sequence (P42785 46-496): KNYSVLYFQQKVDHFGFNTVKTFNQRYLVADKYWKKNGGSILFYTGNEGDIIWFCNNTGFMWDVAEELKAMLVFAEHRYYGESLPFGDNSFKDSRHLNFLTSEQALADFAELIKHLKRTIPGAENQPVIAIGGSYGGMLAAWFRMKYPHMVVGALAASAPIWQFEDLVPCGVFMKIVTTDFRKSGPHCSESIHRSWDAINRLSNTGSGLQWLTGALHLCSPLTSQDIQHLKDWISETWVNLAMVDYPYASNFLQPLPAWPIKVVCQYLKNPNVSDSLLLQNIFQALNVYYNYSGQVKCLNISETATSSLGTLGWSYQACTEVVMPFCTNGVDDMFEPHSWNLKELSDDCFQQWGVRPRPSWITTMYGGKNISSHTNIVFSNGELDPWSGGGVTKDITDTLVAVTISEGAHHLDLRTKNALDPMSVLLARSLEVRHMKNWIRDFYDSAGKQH
# Method in brief: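 Recombinant PRCP1 hydrolysis of APpNA was measured at 37°C with sub-saturating substrate relative to Km. The initial hydrolysis rate was read at 405 nm in triplicate. Percent inhibition = [1 − (sample − blank)/(total − blank)] × 100, and IC50 and inhibition type were derived from it.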
# rPRCP1 [2] = biological target: T1, rPRCP1; assay: Hydrolysis of X-Pro-pNA chromogenic substrates by rPRCP1; type: biochemical; conditions: for ratio of Km to the Km of GPpNA: rPRCP1, X-Pro-pNA, 37°C 1 h, 405 nm, ratio <1 more selective than GPpNA
# Method in brief: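 Recombinant PRCP1 was expressed in Schneider 2 cells. Increasing concentrations of X-Pro-pNA substrates were incubated with it in HEPES-carbonated buffer (pH 7.1, 2 mM CaCl2, 1 mM MgCl2, 0.1% gelatin) at 37°C for 1 h in the dark; two substrates needed 24 h. pNA release was read at 405 nm. Runs were in duplicate, at least 3 times, and data were fit to Michaelis–Menten.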
# rPRCP activation of PK = rPRCP activation of PK bound to HK on microtiter plate; type: biochemical, human; conditions: rPRCP 3 μg, HK-coated plate, 1 h
# Method in brief: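 Plasma PK, wild-type rPK or mutant rPKs (25 nM) were added to HK-coated microtiter wells with or without recombinant PRCP in HEPES-carbonate buffer pH 7.1 for 1 h at 37°C. Some wells also received a peptide blocking PK–HK binding (0.1 mM). S2302 (0.5 mM) was then added for 1 h at 37°C and read at 405 nm; three experiments.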
# plasma kallikrein = assay: Autoactivation of human plasma PK with rPKs, fluid-phase assay; type: biochemical; conditions: 1 h
# Method in brief: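 Recombinant PK was expressed in stably transfected HEK cells in serum-free conditioned medium, purified by S-Sepharose cation exchange (pH 5.2, NaCl gradient) and dialysed into TBS pH 7.4. Plasma PK and rPKs, 25 nM each, were incubated in triplicate for 1 h at 37°C. […], kallikrein was assayed with or without a kallikrein inhibitor using 0.5 mM S2302 for 1 h at 37°C, read at 405 nm.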
# [3] = test system: PRCP1-dependent PK activation on HPAEC; assay: PRCP1-dependent PK activation; type: cell-based, human; conditions: 25 nM rPK + 25 nM HK on HPAEC
compound,measurement,setting,value
CSCC[C@H](NC(=O)[C@H](CCC(N)=O)NC(=O)[C@H](C)NC(=O)[C@H](CCCCN)NC(=O)CNC(=O)[C@@H](N)CC(=O)O)C(=O)N[C@@H](CCC(N)=O)C(=O)N[C@@H](CO)C(=O)N1CCC[C@H]1C(=O)N[C@@H](C)C(=O)O [DGK10] (H-DGKAQMQSPA-OH),IC50,rPRCP1 [1],600 µM
"Ala-Pro-paranitroanilide [APpNA, reference compound]",ratio of Km to the Km of GPpNA,rPRCP1 [2],0.4
"rPK^P637A: recombinant PK, C-terminal Pro-Ala replaced by Ala-Ala",activability by rPRCP (in words),rPRCP activation of PK; 25 nM rPK,significantly more activable by rPRCP than wild type rPK
same,autoactivation of plasma PK (in words),"plasma kallikrein; plasma PK 25 nM + rPK 25 nM, S2302",lower threshold for autoactivation
"Cc1cc(Oc2nc(Oc3cccc(C(=N)N)c3)c(F)c(NC(C)CCc3ccccc3)c2F)c(C(=O)O)cc1N(C)C (centres unmarked) [PF048, reference compound]",block of autoactivation of PK (in words),"plasma kallikrein; 100 nM inhibitor, plasma PK 25 nM + rPK mutants 25 nM",block
Ser-Pro-paranitroanilide [SPpNA],product turnover (kcat) compared with APpNA and GPpNA,"rPRCP1 [2]; rPRCP1, Michaelis-Menten fit",not significantly different
same,ratio of Km to the Km of GPpNA,rPRCP1 [2],0.23
same,"catalytic efficiency (kcat/Km), times higher than GPpNA",rPRCP1 [2]; rPRCP hydrolysis,6-7 times
same,"catalytic efficiency (kcat/Km), fold higher than APpNA","rPRCP1 [2]; rPRCP hydrolysis, printed as 'at least'",2-3 fold
wild type rPK: recombinant wild type human prekallikrein,activation to plasma kallikrein on HPAEC (in words),[3],less than half
same,degree of activation by rPRCP relative to wild type plasma PK,rPRCP activation of PK; 25 nM PK,about 66%
